Laboratory results from ChEMBL document CHEMBL4689842, “EUbOPEN Chemogenomics Library wave 1” (2021).
Several values for one entry are separate records, joined by “and”; a condition that tells them apart may be missing. Equal values may be shown once.

Tests used:
Assay type in all cases: toxicity, cell-based
U2OS [1] = assay: Multiplex assay against U2OS; conditions: human, 10 µM, compound concentration 10 uM
How it was run: (§1)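 Phenotypes for tubulin, mitochondrial mass and membrane permeability are expressed as per cents of healthy-nucleus cells. Cells were stained live at seeding with Hoechst33342, BioTracker Green Microtubule Cytoskeleton Dye, MitoTracker Red and Annexin V Alexa Fluor 680, then imaged after compound addition on a CQ1 microscope at 37°C and 5% CO2. Machine-learning gating in CellPathfinder separated Hoechst high-intensity objects from normal cells, divided normal cells by nuclear state (healthy, pyknosed, fragmented) and divided pyknosed cells into mitotic or apoptotic.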

U2OS [2] = assay: Incucyte cell viability with U2OS; conditions: human, 10 µM, compound concentration 10 uM; note: filed as whole numbers so only -1 and 0 and 1 occur
Fibroblast = assay: Multiplex assay against human fibroblast; conditions: 10 µM, compound concentration 10 uM; how it was run: as §1

O=C(O)c1ccc2c(c1)nc(Nc1cccc(Cl)c1)c1ccncc12 [SILMITASERTIB]
Population Tubulin-Different-Phenotype (%) (U2OS [1]; 12 h, replicate 2): 31% and 18% | Total Cell Count (U2OS [1]; 12 h, replicate 2): 140 and 110 | Population Apoptotic (%) (U2OS [1]; 24 h, replicate 1): 23% and 50% | Population Fragmented Nuclei (%) (U2OS [1]; 24 h, replicate 1): 9% and 4% | Population Healthy Nuclei (%) (U2OS [1]; 24 h, replicate 1): 82% and 91% | Population Hoechst High Intensity Objects (%) (U2OS [1]; 24 h, replicate 1): 1% and 3% | Population Membrane Permeable-Phenotype (%) (U2OS [1]; 24 h, replicate 1): 14% and 6% | Population Mitochondria Different-Phenotype (%) (U2OS [1]; 24 h, replicate 1): 20% and 35% | Population Mitotic Cells (%) (U2OS [1]; 24 h, replicate 1): 76% and 50% | Population Normal (%) (U2OS [1]; 24 h, replicate 1): 98% and 96% | Population Pyknosed Nuclei (%) (U2OS [1]; 24 h, replicate 1): 8% and 4% | Population Tubulin-Different-Phenotype (%) (U2OS [1]; 24 h, replicate 1): 33% and 35% | Total Cell Count (U2OS [1]; 24 h, replicate 1): 208 and 206 | Population Apoptotic (%) (U2OS [1]; 24 h, replicate 2): 25% and 11% | Population Fragmented Nuclei (%) (U2OS [1]; 24 h, replicate 2): 8% | Population Healthy Nuclei (%) (U2OS [1]; 24 h, replicate 2): 83% and 76% | Population Hoechst High Intensity Objects (%) (U2OS [1]; 24 h, replicate 2): 4% | Population Membrane Permeable-Phenotype (%) (U2OS [1]; 24 h, replicate 2): 10% and 5% | Population Mitochondria Different-Phenotype (%) (U2OS [1]; 24 h, replicate 2): 41% | Population Mitotic Cells (%) (U2OS [1]; 24 h, replicate 2): 75% and 88% | Population Normal (%) (U2OS [1]; 24 h, replicate 2): 95% | Population Pyknosed Nuclei (%) (U2OS [1]; 24 h, replicate 2): 7% and 14% | Population Tubulin-Different-Phenotype (%) (U2OS [1]; 24 h, replicate 2): 31% and 30% | Total Cell Count (U2OS [1]; 24 h, replicate 2): 168 and 127 | Growth Rate (U2OS [2]; 0 h, replicate number 1, timepoint 0 hours): 0 | Growth Rate (U2OS [2]; 0 h, replicate number 2, timepoint 0 hours): 1 | Growth Rate (U2OS [2]; 6 h, replicate number 1, timepoint 6 hours): 1 | Growth Rate (U2OS [2]; 6 h, replicate number 2, timepoint 6 hours): 0 | Growth Rate (U2OS [2]; 12 h, replicate number 1, timepoint 12 hours): 0 | Growth Rate (U2OS [2]; 18 h, replicate number 1, timepoint 18 hours): 0 | Growth Rate (U2OS [2]; 24 h, replicate number 1, timepoint 24 hours): 0 | Population Apoptotic (%) (Fibroblast; 12 h, replicate 1): 75% and 73% | Population Fragmented Nuclei (%) (Fibroblast; 12 h, replicate 1): 29% and 31% | Population Healthy Nuclei (%) (Fibroblast; 12 h, replicate 1): 56% and 60% | Population Hoechst High Intensity Objects (%) (Fibroblast; 12 h, replicate 1): 20% and 12% | Population Membrane Permeable-Phenotype (%) (Fibroblast; 12 h, replicate 1): 10% and 4% | Population Mitochondria Different-Phenotype (%) (Fibroblast; 12 h, replicate 1): 2% and 3% | Population Mitotic Cells (%) (Fibroblast; 12 h, replicate 1): 25% and 26% | Population Normal (%) (Fibroblast; 12 h, replicate 1): 79% and 87% | Population Pyknosed Nuclei (%) (Fibroblast; 12 h, replicate 1): 14% and 7% | Population Tubulin-Different-Phenotype (%) (Fibroblast; 12 h, replicate 1): 6% and 4% | Total Cell Count (Fibroblast; 12 h, replicate 1): 314 and 234 | Population Apoptotic (%) (Fibroblast; 12 h, replicate 2): 33% and 60% | Population Fragmented Nuclei (%) (Fibroblast; 12 h, replicate 2): 60% and 64% | Population Healthy Nuclei (%) (Fibroblast; 12 h, replicate 2): 33% and 25% | Population Hoechst High Intensity Objects (%) (Fibroblast; 12 h, replicate 2): 30% and 32% | Population Membrane Permeable-Phenotype (%) (Fibroblast; 12 h, replicate 2): 17% and 15% | Population Mitochondria Different-Phenotype (%) (Fibroblast; 12 h, replicate 2): 11% and 7% | Population Mitotic Cells (%) (Fibroblast; 12 h, replicate 2): 66% and 40% | Population Normal (%) (Fibroblast; 12 h, replicate 2): 69% and 67% | Population Pyknosed Nuclei (%) (Fibroblast; 12 h, replicate 2): 5% and 9% | Population Tubulin-Different-Phenotype (%) (Fibroblast; 12 h, replicate 2): 29% and 23% | Total Cell Count (Fibroblast; 12 h, replicate 2): 73 and 76 | Population Apoptotic (%) (Fibroblast; 24 h, replicate 1): 53% | Population Fragmented Nuclei (%) (Fibroblast; 24 h, replicate 1): 32% and 26% | Population Healthy Nuclei (%) (Fibroblast; 24 h, replicate 1): 53% and 60% | Population Hoechst High Intensity Objects (%) (Fibroblast; 24 h, replicate 1): 19% and 17% | Population Membrane Permeable-Phenotype (%) (Fibroblast; 24 h, replicate 1): 5% | Population Mitochondria Different-Phenotype (%) (Fibroblast; 24 h, replicate 1): 2% | Population Mitotic Cells (%) (Fibroblast; 24 h, replicate 1): 46% | Population Normal (%) (Fibroblast; 24 h, replicate 1): 80% and 82% | Population Pyknosed Nuclei (%) (Fibroblast; 24 h, replicate 1): 14% and 13% | Total Cell Count (Fibroblast; 24 h, replicate 1): 314 and 235 | Population Apoptotic (%) (Fibroblast; 24 h, replicate 2): 66% and 50% | Population Fragmented Nuclei (%) (Fibroblast; 24 h, replicate 2): 62% | Population Healthy Nuclei (%) (Fibroblast; 24 h, replicate 2): 26% and 29% | Population Hoechst High Intensity Objects (%) (Fibroblast; 24 h, replicate 2): 27% and 33% | Population Membrane Permeable-Phenotype (%) (Fibroblast; 24 h, replicate 2): 14% and 6% | Population Mitotic Cells (%) (Fibroblast; 24 h, replicate 2): 33% and 50% | Population Normal (%) (Fibroblast; 24 h, replicate 2): 72% and 66% | Population Pyknosed Nuclei (%) (Fibroblast; 24 h, replicate 2): 11% and 7% | Population Tubulin-Different-Phenotype (%) (Fibroblast; 24 h, replicate 2): 21% and 31% | Total Cell Count (Fibroblast; 24 h, replicate 2): 73 and 81
